The values that follow come from ChEMBL document CHEMBL1136508, “[3H]-methoxymethyl-MTEP and [3H]-methoxy-PEPy: potent and selective radioligands for the metabotropic glutamate subtype 5 (mGlu5) receptor” (Bioorg Med Chem Lett, 2003).

Data set [1] deals with Metabotropic glutamate receptor 5 (Rattus norvegicus, UniProt P31424). As to the kind of experiment: Binding affinity towards mGlu5 receptors in rat brain membranes was evaluated. Type of data set: cell membranes. The method, boiled down: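 Displacement of [3H]-methoxy-PEPy (specific activity 67.6 Ci/mmol) binding to rat brain membranes, incubated at room temperature (equilibrium within 60 min). Nonspecific binding was defined with an unlabelled mGlu5 antagonist as cold displacer. Concentration–response curves gave IC50 values.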
Sequence of Metabotropic glutamate receptor 5 (Rattus norvegicus, UniProt P31424) (P31424 whole entry): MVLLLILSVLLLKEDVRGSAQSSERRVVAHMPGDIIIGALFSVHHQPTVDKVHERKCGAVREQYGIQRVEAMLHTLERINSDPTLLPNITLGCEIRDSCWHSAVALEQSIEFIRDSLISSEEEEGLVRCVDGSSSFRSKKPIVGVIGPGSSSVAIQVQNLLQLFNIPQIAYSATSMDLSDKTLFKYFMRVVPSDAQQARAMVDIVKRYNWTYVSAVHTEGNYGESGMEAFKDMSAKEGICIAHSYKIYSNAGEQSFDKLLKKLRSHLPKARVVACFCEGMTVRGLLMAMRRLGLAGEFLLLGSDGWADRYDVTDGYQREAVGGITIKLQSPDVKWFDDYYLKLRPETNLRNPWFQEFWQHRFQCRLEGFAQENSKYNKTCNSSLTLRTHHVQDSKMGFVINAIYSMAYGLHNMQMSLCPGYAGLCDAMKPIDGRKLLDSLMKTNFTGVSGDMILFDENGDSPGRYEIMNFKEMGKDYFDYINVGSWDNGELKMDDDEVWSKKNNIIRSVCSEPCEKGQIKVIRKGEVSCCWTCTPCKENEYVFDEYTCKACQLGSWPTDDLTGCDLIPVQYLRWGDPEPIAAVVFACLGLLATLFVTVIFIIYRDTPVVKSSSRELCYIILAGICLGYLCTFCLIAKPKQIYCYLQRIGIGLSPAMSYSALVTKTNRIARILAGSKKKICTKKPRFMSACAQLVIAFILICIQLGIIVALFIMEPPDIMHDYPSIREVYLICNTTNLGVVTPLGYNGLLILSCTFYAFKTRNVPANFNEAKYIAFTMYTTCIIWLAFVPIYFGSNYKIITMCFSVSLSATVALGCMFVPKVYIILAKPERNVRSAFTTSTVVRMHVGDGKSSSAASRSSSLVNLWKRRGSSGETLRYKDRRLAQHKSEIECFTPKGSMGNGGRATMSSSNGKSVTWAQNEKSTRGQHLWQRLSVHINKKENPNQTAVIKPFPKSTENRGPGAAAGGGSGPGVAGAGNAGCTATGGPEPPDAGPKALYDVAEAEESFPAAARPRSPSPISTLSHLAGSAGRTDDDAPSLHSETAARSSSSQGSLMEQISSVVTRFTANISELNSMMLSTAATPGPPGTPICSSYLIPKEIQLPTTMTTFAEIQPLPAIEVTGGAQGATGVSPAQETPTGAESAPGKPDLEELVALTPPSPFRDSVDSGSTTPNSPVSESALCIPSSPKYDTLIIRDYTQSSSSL

The nature of data set [2]: Lipophilicity (Log D) was determined. It counts as physicochemical. The settings on record: octanol/water. The method, boiled down:
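LogD was determined by an HPLC method.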

Data set [3] has as its target T1, Metabotropic glutamate receptor 5 (Homo sapiens, UniProt P41594). As to the kind of experiment: In vitro functional potency using an automated assay employing LtK-cells stably expressing human recombinant mGlu5 receptor by measuring changes in cytosolic [Ca2+] concentration. In outline:
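Ltk- cells stably expressing recombinant human mGlu5 were loaded with fura-2. Glutamate-evoked rises in cytosolic Ca2+ were read by fluorescence. Concentration–response curves used 12 concentrations in duplicate wells, from two or more separate experiments.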

Data set [4] deals with T1, Metabotropic glutamate receptor 5. Put plainly: Binding affinity towards human mGlu5 receptors expressed in LtK-cells. It counts as cell-based.

T1 sequence (P41594 whole entry): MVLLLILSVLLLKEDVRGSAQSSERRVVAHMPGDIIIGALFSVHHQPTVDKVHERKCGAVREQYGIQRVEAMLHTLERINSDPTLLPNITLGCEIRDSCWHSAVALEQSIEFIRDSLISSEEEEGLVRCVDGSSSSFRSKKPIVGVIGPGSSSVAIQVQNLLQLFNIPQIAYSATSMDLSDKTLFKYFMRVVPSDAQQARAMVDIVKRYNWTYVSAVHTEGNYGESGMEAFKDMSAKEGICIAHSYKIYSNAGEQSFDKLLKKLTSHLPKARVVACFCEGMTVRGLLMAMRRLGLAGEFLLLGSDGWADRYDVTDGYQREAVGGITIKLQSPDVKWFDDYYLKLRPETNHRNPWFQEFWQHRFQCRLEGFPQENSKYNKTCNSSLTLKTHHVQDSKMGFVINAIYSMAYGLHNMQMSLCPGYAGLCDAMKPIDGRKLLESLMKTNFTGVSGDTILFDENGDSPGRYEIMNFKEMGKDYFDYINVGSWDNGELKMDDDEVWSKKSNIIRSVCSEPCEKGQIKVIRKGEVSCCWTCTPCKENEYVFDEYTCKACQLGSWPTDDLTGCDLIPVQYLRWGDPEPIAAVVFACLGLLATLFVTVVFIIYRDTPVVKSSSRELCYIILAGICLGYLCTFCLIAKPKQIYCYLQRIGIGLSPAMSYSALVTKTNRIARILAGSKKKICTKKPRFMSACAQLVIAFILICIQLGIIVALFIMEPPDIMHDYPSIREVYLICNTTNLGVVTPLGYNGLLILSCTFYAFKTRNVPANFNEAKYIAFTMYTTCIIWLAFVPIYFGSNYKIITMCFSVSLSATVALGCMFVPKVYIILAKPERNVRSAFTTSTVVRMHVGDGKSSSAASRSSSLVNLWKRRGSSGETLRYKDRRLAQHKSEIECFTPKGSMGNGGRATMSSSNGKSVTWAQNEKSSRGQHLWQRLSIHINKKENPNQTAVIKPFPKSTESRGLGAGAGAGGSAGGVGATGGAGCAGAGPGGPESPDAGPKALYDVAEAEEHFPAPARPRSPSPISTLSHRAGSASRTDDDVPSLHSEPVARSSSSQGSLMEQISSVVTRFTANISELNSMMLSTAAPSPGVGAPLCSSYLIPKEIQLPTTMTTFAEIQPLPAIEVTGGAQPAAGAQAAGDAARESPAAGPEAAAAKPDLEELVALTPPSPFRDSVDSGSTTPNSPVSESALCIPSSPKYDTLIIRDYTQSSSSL

A word on the IC50: it is the concentration at which inhibition is half-maximal. The term logD denotes lipophilicity at a set pH, counting ionised and neutral species. Low readings indicate a more hydrophilic compound, high ones a more lipophilic compound. Take `[3H]C([3H])([3H])Oc1cncc(C#Cc2ccccn2)c1`: the results for the 50% inhibitory concentration (IC50) in data set [1] and in data set [3] were 0.012 µM and 0.001 µM, respectively. In data set [2], this compound returned a logD of 2.25.
In data set [2], `[3H]C([3H])([3H])OCc1cncc(C#Cc2csc(C)n2)c1` showed a pH-dependent lipophilicity (logD) of 2.4. In addition, the IC50 in data set [4] came to 0.047 µM; in data set [3] it was 0.007 µM.
Turning to `Cc1cncc(C#Cc2csc(C)n2)c1`, the logD in data set [2] was found to be 2.5.
With `COCc1cncc(C#Cc2ccccn2)c1`, the logD in data set [2] was 2. In data set [3], the IC50 stood at 0.019 µM.
